Hits are enriched below; roughly 4.6% of the tested compounds scored in any of these assays.
p97 inhibitor: inhibitors of human p97 ATPase, primary screen, biochemical | inhibition, % at 8 µM | AID 1481, 2009 | Transitional endoplasmic reticulum ATPase (Homo sapiens), P55072 | 220,000 tested, 0.42% active | recombinant p97 ATPase, Kinase-Glo ATP luminescence, 3 h; in the data active = inhibition above about 15%;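 note: 0% = DMSO vehicle and 100% = wells lacking enzyme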
APP 5'UTR act: activators of APP 5'UTR luciferase reporter, primary screen, SH-SY5Y cells; SH-SY5Y APP 5'UTR luciferase reporter, luminescence; zero percent = DMSO vehicle wells; activation, % at 2 µM; 190,000 tested, 1% active;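 active = activation above a set limit, based on mean plus 3 SD of controls, cut at about 140% in these data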
NF-kB neuron act: activators of NF-kB expression in neurons, primary screen, cell-based, HTS; human neuronal cells, NF-kB reporter expression; hits give high values; 190,000 tested, 1.6% active; fold change at 12.5 µM; AID 1239, 2008; in the data active = fold change above about 3.3
Wee1 degr inh: Wee1 degradation inhibitors, primary screen, cell-based, HeLa, Wee1K328M-luciferase, luminescence | Wee1-like protein kinase (Homo sapiens), P30291 | 220,000 tested, 1.2% active | reporter increase, % at 5 µM | HeLa Luc-Wee1K328M stability; 100% = proteasome inhibitor MG132 effect;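 active = activation above the mean of all tested compounds plus 3 SD, set per screening run, cut at about 8.8% in these data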;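 note: cells exposed to compound for 20 h before luminescence read; 0% = DMSO alone and 100% = MG132 at 30 µM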
Target sequence (P30291 whole entry K328M): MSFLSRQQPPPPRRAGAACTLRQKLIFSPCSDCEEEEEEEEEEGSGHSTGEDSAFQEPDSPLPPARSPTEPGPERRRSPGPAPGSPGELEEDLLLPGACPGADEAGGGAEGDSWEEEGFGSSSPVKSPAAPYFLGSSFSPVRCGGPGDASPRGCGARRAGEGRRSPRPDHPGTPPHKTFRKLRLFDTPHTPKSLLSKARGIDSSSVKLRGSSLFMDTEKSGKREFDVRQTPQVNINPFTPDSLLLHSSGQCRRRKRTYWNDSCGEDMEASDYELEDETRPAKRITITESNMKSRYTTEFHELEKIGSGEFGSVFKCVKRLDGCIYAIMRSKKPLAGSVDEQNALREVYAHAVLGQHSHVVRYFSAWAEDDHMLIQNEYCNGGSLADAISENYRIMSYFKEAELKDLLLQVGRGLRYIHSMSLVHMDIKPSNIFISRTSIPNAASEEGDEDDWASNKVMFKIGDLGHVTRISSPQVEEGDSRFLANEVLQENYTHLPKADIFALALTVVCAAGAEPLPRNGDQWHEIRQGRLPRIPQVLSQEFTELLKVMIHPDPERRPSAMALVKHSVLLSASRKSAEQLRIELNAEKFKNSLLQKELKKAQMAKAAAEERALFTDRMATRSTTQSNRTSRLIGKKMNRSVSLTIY
STAT1 act: STAT1 signaling activators, primary screen, cell-based, HTS, luciferase reporter. NIH 3T3 STAT1-luciferase reporter, IFN-gamma, luminescence; 100% = IFN-gamma alone, no compound. activation (% of control), % at 5.5 µM. AID 932, 2007. 200,000 tested, 2.6% active;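 active = activation above the screen-wide mean activation plus 3 SD, cut at about 130% in these data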;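 note: raw ratio to IFN-gamma control signal so 100% means no change and 0% no light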
Mdm2 ligase inh: MDM2-luciferase reporter signal enhancers, primary screen, MDM2 E3 ligase inhibitor project, cell-based, luminescence, 1536-well; cell-based MDM2 ubiquitination luciferase reporter, 2 h; 0 = plate control, 100 = twice control, blank-subtracted; signal enhancement, % at 5 µM; 210,000 tested, 0.11% active; AID 1230, 2008;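 active = signal enhancement of 30% or more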;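 note: luminescence tracks abundance of the self-degrading MDM2-luciferase fusion protein; higher signal means inhibition of MDM2 E3 ligase activity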
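Test system: stable mammalian line carrying autodegrading MDM2–luciferase fusion reporter; quantity: 2000 cells in each well; times: 4 h cell settling then 2 h compound exposure, 37 °C; detection: luminescence with SteadyLite reagent, 15 min at room temperature; evaluation: percent signal gain over controls, blank-subtracted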
Active calls of the source: *; . = no result given.

SMILES	p97 inhibitor	APP 5'UTR act	NF-kB neuron act	Wee1 degr inh	STAT1 act	Mdm2 ligase inh
O=C(Nc1ncccc1O)c1c(O)c2ccccc2[nH]c1=O	2	.	.	0	.	-9
Cc1ccc(CN2CCN(/N=C/c3ccc(Cl)c([N+](=O)[O-])c3)CC2)cc1	-8	-12	1.1	-1	91	-36
O=C(N/N=C/c1ccc(OCc2ccccc2)cc1)c1ccco1	6	.	.	4	.	0
CCCCCCCCn1cnc2c(N)c(C)c(C)cc21	-3	-6	4.5*	-4	112	-8
Nc1c(C(=O)NCc2ccco2)nnn1CC(=O)Nc1ccc2c(c1)OCO2	6	-16	4*	-1	100	-4
COc1ccc(N2C(=S)N=C(Nc3ccccc3)C23CCCCC3)cc1	7	1	1	3	101	30*
C=CCSc1n[nH]c(-c2ccc(OC)cc2)n1	2	56	2.6	3	140*	-13
COc1ccc(-c2nnc(SCC(=O)c3ccc(C)o3)o2)cc1	0	14	1.7	4	109	.
Cc1ccc(OCC(=O)NCc2ccccn2)c(Br)c1	4	30	2.1	0	141*	-6
O=C(c1ccco1)N1CCN(C(=O)N2c3ccccc3Sc3ccccc32)CC1	-2	-93	4.7*	-3	101	-3
Cc1cc(C)n(-c2nnc(NCc3ccc(Cl)cc3)nn2)n1	-4	-2	0.91	5	111	-19
CC(C)CC(NC(=O)CCl)c1ccccc1 (stereo not drawn)	2	-11	1.1	-1	90	9
COc1ccc(/C=N/NC(=O)c2ccc3c(c2)OCCO3)cc1[N+](=O)[O-]	1	-3	1.2	2	109	-6
O=C(Nc1ccc(Cl)cc1)c1ccc2nsnc2c1	3	95	3.3*	4	150*	-17
O=C(NCc1ccccc1)NC1CC2CCC(C1)N2Cc1ccco1 (stereo not drawn)	9	-4	0.85	0	94	-6
O=c1c2ccccc2c(C=NCc2ccccn2)c(O)n1-c1ccccc1Cl	5	-16	0.86	6	89	-9
COCCNC(=O)/C(C#N)=C/c1cc(C)n(-c2ccc(C)cc2)c1C	-6	154*	6.2*	-1	145*	-13
CC(=O)Oc1ccc2c(=O)c(-c3nc4ccccc4s3)coc2c1	-3	196*	2.9	9.1*	108	-40
COc1cccc(C(=O)Nc2nnc(Cc3ccc(OC)c(OC)c3)s2)c1	4	.	.	6	.	3
Cc1cc(C)cc(C(=O)NC(=S)Nc2ccc3c(c2)OCCO3)c1	-3	98	2.5	4	110	-15
Cc1ccc(NC(=O)CC2S/C(=N/N=C/c3c[nH]c4ccccc34)NC2=O)cc1 (stereo not drawn)	6	19	1	9.7*	114	.
COc1ccc(Nc2nc(N)nc(CSc3nnc(N)s3)n2)cc1	-3	-44	2	1	111	-3
COc1ccc(CNC(=O)CS(=O)CC(=O)O)cc1OC (stereo not drawn)	5	-23	1.1	-1	103	6
O=C(COC(=O)C1CCN(S(=O)(=O)c2ccccc2)CC1)NC(=O)c1ccc(OC(F)F)cc1	-1	-18	1.2	0	104	-7
CCOC(=O)COc1cc(N)c(Cl)cc1Cl	6	2	1.2	13*	105	8
SMILES	p97 inhibitor	APP 5'UTR act	NF-kB neuron act	Wee1 degr inh	STAT1 act	Mdm2 ligase inh
CCOC(=O)/C=C1\Nc2ccccc2OC1=O	-2	3	2.4	-1	86	-9
Cc1cc(C(=O)COC(=O)c2cccn2C)c(C)n1Cc1ccco1	0	166*	1	7	65	-52
CS(=O)(=O)Cc1nc2ccccc2oc1=O	7	-12	4.7*	-2	95	-13
CC(C)NC(=O)NC(=O)COC(=O)/C=C/c1ccccc1[N+](=O)[O-]	-1	15	0.97	-2	72	-12
O=C(Nc1nnc(Cc2ccc([N+](=O)[O-])cc2)s1)c1ccc2c(c1)OCO2	8	.	.	1	.	.
Nc1ccccc1C(=O)/C=C/c1ccc2c(c1)OCO2	-5	129	7.2*	-3	110	.
Cc1nn(CC(=O)NCc2ccc(-n3cccn3)cc2)c(C)c1[N+](=O)[O-]	-5	12	0.71	1	105	-3
Cn1c(-c2ccccc2)cc(=O)c2ccccc21	2	4	1.3	2	100	0
O=C1c2ccccc2C(=O)N1CNc1ccccc1	6	-7	1.2	14*	99	3
Cc1cccc2sc(NC(=O)C3CCCO3)nc12 (stereo not drawn)	-2	32	2.2	1	126	-9
CC(C)N=c1scc(-c2ccco2)n1/N=C/c1ccc(O)c(O)c1	-5	2	9.6*	3	108	-14
CCCCCCCCCCC(=O)Nc1cccnc1	-3	-26	1.1	-1	91	9
COc1cc(N=CC2=C(O)c3ccccc3C2=O)cc(OC)c1	-2	25	1.3	0	148*	.
C/C(=N\Nc1cccc([N+](=O)[O-])c1)c1ccccc1O	6	42	1.8	3	135*	.
COc1cc(/C=C2\CCc3ccccc3C2=O)cc(OC)c1OC	-1	7	3.1	-2	95	21
CN(C)c1ccc(-c2nn3c(-c4ccc(Cl)cc4)nnc3s2)cc1	-1	17	1.2	-2	110	-1
Cc1c(=O)n(OCc2ccccc2F)c2ccccc2[n+]1[O-]	2	-18	5.2*	-1	97	-14
CCc1nnc(NC(=O)C2=CCN(S(=O)(=O)c3ccc(F)cc3)CC2)s1	7	.	.	-1	.	.
CCN(CC)C(=S)SCC(=O)c1c(C)[nH]c2ccccc12	-2	-3	1	2	106	-10
C/C(CC(=O)Nc1cccnc1)=N\NC(=O)C(C)Oc1ccc(Cl)cc1Cl (stereo not drawn)	2	.	.	6	.	-17
COc1ccccc1/C=C/C(=O)N1CCC(c2ccccc2)C1 (stereo not drawn)	-3	52	2.4	1	134*	.
C/C(N)=C(/C#N)C(=O)CSc1nnc(-c2ccccc2Br)o1	2	198*	5.5*	0	138*	-5
Cc1ccc(NC(=O)C(=O)NCC2CCCO2)cc1C (stereo not drawn)	1	115	2.7	-1	142*	-19
CCN(CC)C(=O)C(=O)Nc1ccc(OC)c(Cl)c1	2	1	1.3	2	106	-5

Bioassay records deposited in PubChem BioAssay by several laboratories.
